Source: ChEMBL document CHEMBL1127795, “Small-molecule immunostimulants. Synthesis and activity of 7,8-disubstituted guanosines and structurally related compounds” (1994)

Legend:
Mus musculus [1] = species on record: Mus musculus; test: Augment antibody response of B cells to sheep red blood cell (SRBC) challenge (adjuvanticity); format: functional; details: read-out: ED50 (the source's name)
Procedure, shortened: (§1)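 CBA/CaJ spleen cells depleted of T cells with anti-T cell monoclonal antibody (1:1000, 30 min, 4 °C) then complement (37 °C, 45 min). Cultured ± 0.1% SRBC antigen in serum-containing medium with compound from zero to 10⁻³ M for 4 d. Plaque-forming cells counted in agarose with guinea pig complement. ED50 and maximal response relative to a concurrent standard.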

Mus musculus [2] = species on record: Mus musculus; test: Ability to act as B-cell mitogens; format: functional; details: read-out: ED50 (the source's name)
Procedure, shortened: (§2)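 CBA/CaJ mouse spleen cells (1 × 10⁵/0.2 mL) exposed to graded compound concentrations, dissolved in water or DMSO and diluted in medium, for 24 h. [³H]thymidine then added for a further 24 h; incorporation by scintillation counting. ED50 and maximal response expressed relative to a concurrently run standard (loxoribine in most cases).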

Mus musculus [3] = species on record: Mus musculus; test: Percent of maximum response was tested to augment the antibody response of B cells to sheep red blood cell challenge; format: functional; procedure, shortened: as §1
YAC-1 [4] = test: Stimulation of natural killer (NK) response in Yac-1 cell line (mouse, lymphoma); Neg indicates a response lower than vehicle control; format: functional, cell-based
YAC-1 [5] = test: Percent of maximum response was tested for its ability to stimulate the natural killer response in murine in vitro cell assays; format: functional, Mus musculus
Mus musculus [6] = species on record: Mus musculus; test: Percent of maximum response was tested for its ability to act as B-cell mitogens (mitogenicity); format: functional; procedure, shortened: as §2
Mus musculus [7] = species on record: Mus musculus; test: Effective dose for its ability to act as B-cell mitogens (mitogenicity); Neg indicates a response lower than vehicle control; format: functional; procedure, shortened: as §2
YAC-1 [8] = test: Stimulation of natural killer (NK) response in Yac-1 cell line (mouse, lymphoma); format: functional; details: read-out: ED50 (the source's name)
Mus musculus [9] = species on record: Mus musculus; test: Tested to augment the antibody response of B cells to sheep red blood cell (SRBC) challenge (adjuvanticity); Neg indicates a response lower than vehicle control; format: functional, cell-based; procedure, shortened: as §1

SMILES	EC50 (Mus musculus [1])	EC50 (Mus musculus [2])	Max response (Mus musculus [3])	ED50 (YAC-1 [4])	Max response (YAC-1 [5])	Max response (Mus musculus [6])	ED50 (Mus musculus [7])	EC50 (YAC-1 [8])	ED50 (Mus musculus [9])
CCCn1c(=O)n(C2OC(COP(=O)([O-])[O-])[C@@H](O)[C@H]2O)c2nc(N)nc(O)c21.[Li+].[Li+] (stereo not given in full)	15 µM	82 µM	76%	Negative	15%	57%			
N#Cc1cccc(Cn2c(=O)n(C3OC(CO)[C@@H](O)[C@H]3O)c3nc(N)nc(O)c32)c1 (stereo not given in full)	3 µM		16%	Negative	11%				
N#Cc1ccc(Cn2c(=O)n(C3OC(CO)[C@@H](O)[C@H]3O)c3nc(N)nc(O)c32)cc1 (stereo not given in full)	15 µM		50%	Negative	0%				
C=CCn1c(=O)n(C2OC(CO[Si](c3ccccc3)(c3ccccc3)C(C)(C)C)[C@@H](O)[C@H]2O)c2nc(N)nc(O)c21 (stereo not given in full)	18 µM		33%	Negative	15%				
C=CCn1c(=O)n(C2CCC(CO)C2)c2nc(N)nc(O)c21 (stereo not given)	226 µM		26%			0%	Negative		
C=CCn1c(=S)n(C2OC(COC(=O)c3ccccc3)[C@H]3OC(C)(C)O[C@@H]23)c2nc(N)nc(O)c21 (stereo not given in full)	47 µM		77%			0%	Negative		
Nc1nc(O)c2c(n1)n(C1OC(CO)[C@@H](O)[C@H]1O)c(=O)n2Cc1ccc(OCc2ccccc2)cc1 (stereo not given in full)	8 µM		5%	Negative	6%				
Nc1nc(O)c2c(n1)n(C1OC(CO)[C@@H](O)[C@H]1O)c(=O)n2Cc1ccc(Cl)c(Cl)c1 (stereo not given in full)			55%		15%	0%	Negative	110 µM	Negative
Nc1nc(O)c2c(n1)n(C1OC(CO)[C@@H](O)[C@H]1O)c(=O)n2CCN1CCCCC1 (stereo not given in full)			0%			0%	Negative		Negative
CCCn1c(=O)n(C2CCC(COC(C)=O)O2)c2nc(NC(C)=O)nc(O)c21 (stereo not given)	154 µM	80 µM	100%	Negative	0%	11%			
C=CCn1c(=O)n(C2OC(CO)[C@@H](O)C2O)c2nc(N)nc(O)c21 (stereo not given in full)	17 µM	233 µM	143%		68%	76%		60 µM	
NC(=O)Cn1c(=O)n(C2OC(CO)[C@@H](O)[C@H]2O)c2nc(N)nc(O)c21 (stereo not given in full)	190 µM	117 µM	32%		42%	72%		90 µM	
C=CCn1c(=O)n(CCCCO)c2nc(N)nc(O)c21		52 µM	12%			16%			Negative
C=CCn1c(=O)n([C@@H]2O[C@H](CO)[C@H]3OC(C)(CCC(=O)O)O[C@H]32)c2nc(N)nc(O)c21 (stereo not given in full)				Negative	0%				
C=CCn1c(=O)n(CCc2ccc(OC)c(OC)c2)c2nc(N)nc(O)c21			0%						Negative
C=CCn1c(=O)n(C2OC(COC(=O)COC)[C@@H](OC(=O)COC)[C@H]2OC(=O)COC)c2nc(NC(=O)COC)nc(O)c21 (stereo not given in full)	28 µM	819 µM	216%		60%	53%		150 µM	
C=CCn1c(=O)n([C@@H](CO)OC(CO)CO)c2nc(N)nc(O)c21		37 µM	0%			6%			Negative

SMILES	EC50 (Mus musculus [1])	EC50 (Mus musculus [2])	Max response (Mus musculus [3])	ED50 (YAC-1 [4])	Max response (YAC-1 [5])	Max response (Mus musculus [6])	ED50 (Mus musculus [7])	EC50 (YAC-1 [8])	ED50 (Mus musculus [9])
CCCn1c(=O)n(C2CCC(CO)O2)c2nc(N)nc(O)c21 (stereo not given)	6 µM	52 µM	118%		102%	84%		14 µM	
C=CCn1c(=S)n([C@@H]2O[C@H](CO)[C@H]3OC(C)(C)O[C@H]32)c2nc(N)nc(O)c21	55 µM	45 µM	89%		30%	9%		40 µM	
C=CCn1c(=O)n([C@H]2CO[C@@H](CO)C2)c2nc(N)nc(O)c21	83 µM	272 µM	10%	Negative	0%	16%			
C=CCN1C(=C(C(=O)OCC)C(=O)OCC)N([C@H]2OC(CO)[C@H]3OC(C)(C)O[C@H]32)c2nc(N)nc(O)c21 (stereo not given in full)			0%						Negative
Nc1nc(O)c2c(n1)n(C1OC(CO)[C@@H](O)[C@H]1O)c(=O)n2CC(=O)c1ccc(Cl)cc1 (stereo not given in full)	1620 µM		23%			0%	Negative		
Nc1nc(O)c2nc3n(c2n1)COCCO3			0%	Negative	6%				Negative
C=CCn1c(=O)n(C2OC(COC(=O)CCC)[C@@H](OC(=O)CCC)[C@H]2OC(=O)CCC)c2nc(NC(=O)CCC)nc(O)c21 (stereo not given in full)	53 µM		109%	Negative	12%				
C=CCn1c(=S)n(C2OC(CO)[C@@H](O)C(O)[C@H]2O)c2nc(N)nc(O)c21 (stereo not given in full)	1 µM		5%	Negative	3%				
CCCCCCCCCCn1c(=O)n(C2OC(CO)[C@@H](O)[C@H]2O)c2nc(N)nc(O)c21 (stereo not given in full)			0%			0%	Negative		Negative
C=CCn1c(=O)n(CCCC)c2nc(N)nc(O)c21	2 µM	11 µM	77%		21%	36%		4 µM	
Cn1c(=O)n(C2OC(CO)[C@@H](O)[C@H]2O)c2nc(N)nc(O)c21 (stereo not given in full)	10 µM	120 µM	99%		72%	100%		56 µM	
C=CCn1c(=O)n([C@@H]2O[C@H](CO)[C@H]3OC(=O)O[C@H]32)c2nc(N)nc(O)c21	3 µM	47 µM	50%		90%	97%		20 µM	
C=CCn1c(=O)n(C2OC(CO[Si](C)(C)C(C)(C)C)[C@@H](O)[C@H]2O)c2nc(N)nc(O)c21 (stereo not given in full)	1 µM		5%	Negative	6%				
CC1OC(n2c(=O)n(C)c3c(O)nc(N)nc32)[C@H](O)[C@@H]1O (stereo not given in full)			0%						Negative
C=CCn1c(=O)n([C@@H]2O[C@H](CO)[C@H]3OC(C)(CCC(=O)OCC)O[C@H]32)c2nc(N)nc(O)c21 (stereo not given in full)	139 µM		44%		19%	0%	Negative	150 µM	
Nc1nc(O)c2nc(S)n(COCCO)c2n1			0%		26%			3 µM	Negative
